TRPC4 act = opens the mouse TRPC4 cation channel | Q9QUQ5 | HEK293 TRPC4beta/mu-opioid, Fluo4 calcium fluorescence; active compounds read high | B-score at 10 µM | 0.49% of 310,000 active;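 active = B-score above 5 SD of library B-scores, and initial fluorescence ratio not above library mean plus 5 SD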;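 note: positive B-score marks a calcium rise read as TRPC4 activation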
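Technique: kinetic Fluo4 calcium fluorescence; Test system: TRPC4beta and mu-opioid receptor HEK293 stable cells; Measure: B-scored integrated calcium fluorescence ratio; Benchmarks: low control buffer alone, high control maximal DAMGO; Schedule: 45 min room-temperature Fluo4 loading, 110 s read.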
TRPC6 activator = mouse TRPC6 channel activation. HEK293-TRPC6 membrane potential dye fluorescence; active compounds read high. B-score at 10 µM. 0.13% of 310,000 active. AID 2550;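 active = B-score of the integrated fluorescence ratio above library mean plus 3 SD, and starting fluorescence ratio within library mean plus 5 SD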;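 note: higher score means more depolarization so channel activation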
Target sequence (Q61143 whole entry, looked up): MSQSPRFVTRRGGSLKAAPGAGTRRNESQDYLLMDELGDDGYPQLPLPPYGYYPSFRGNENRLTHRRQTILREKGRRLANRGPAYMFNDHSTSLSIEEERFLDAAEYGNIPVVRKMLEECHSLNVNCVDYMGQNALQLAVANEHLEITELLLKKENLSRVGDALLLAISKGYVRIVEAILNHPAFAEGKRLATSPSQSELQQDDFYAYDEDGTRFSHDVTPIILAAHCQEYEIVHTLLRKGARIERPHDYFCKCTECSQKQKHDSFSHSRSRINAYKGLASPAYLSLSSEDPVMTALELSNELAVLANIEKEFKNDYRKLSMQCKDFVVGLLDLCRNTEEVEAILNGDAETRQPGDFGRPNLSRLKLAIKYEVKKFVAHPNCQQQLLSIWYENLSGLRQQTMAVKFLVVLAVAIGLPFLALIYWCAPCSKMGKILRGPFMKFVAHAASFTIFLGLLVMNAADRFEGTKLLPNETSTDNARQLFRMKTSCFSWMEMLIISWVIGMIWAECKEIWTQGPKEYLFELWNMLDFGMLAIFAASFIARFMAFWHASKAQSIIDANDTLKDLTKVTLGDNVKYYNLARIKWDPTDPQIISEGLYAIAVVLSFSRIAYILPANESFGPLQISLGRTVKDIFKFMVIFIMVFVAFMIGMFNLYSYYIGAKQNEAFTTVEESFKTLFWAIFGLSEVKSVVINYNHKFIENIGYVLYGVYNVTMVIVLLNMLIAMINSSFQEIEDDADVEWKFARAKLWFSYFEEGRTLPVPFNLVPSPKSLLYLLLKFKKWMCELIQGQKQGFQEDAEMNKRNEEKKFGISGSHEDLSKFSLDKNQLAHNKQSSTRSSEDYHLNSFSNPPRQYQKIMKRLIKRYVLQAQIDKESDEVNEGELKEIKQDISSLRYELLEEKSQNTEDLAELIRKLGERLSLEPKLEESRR
TRPC4 PAM = allosterically enhances the mouse TRPC4 cation channel. 0.42% of 310,000 active. Q9QUQ5. B-score at 10 µM. HEK293 TRPC4beta/mu-opioid, DAMGO EC20, Fluo-4 Ca2+ flux; active compounds read high;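 active = B-score of calcium response area above 5 SD of library B-scores, with initial fluorescence ratio within 5 SD of library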;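 note: B-score of integrated fluorescence ratio over time as area under calcium response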
Kir21 block = inhibitors of mouse Kir2.1 inward-rectifier potassium channel | B-score at 10 µM | HEK293-Kir2.1, FluxOR thallium flux fluorescence; active compounds read low | 0.85% of 310,000 active;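 active = fluorescence ratio B-score at or below minus 3 SD of library scores, with starting-brightness B-score within 2 SD, cut at about -4.2 in these data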;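 note: channel flux triggered by added potassium and thallium sulfate stimulus; B-score of peak minus minimum fluorescence over baseline after thallium stimulus; more negative B-score means stronger Kir2.1 block with less thallium influx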
TRPC6 inh = mouse TRPC6 channel inhibition; Q61143; HEK293-TRPC6, membrane potential dye, ACh-evoked depolarization; active compounds read low; B-score at 10 µM; 1.1% of 310,000 active; AID 2553;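 active = B-score under library mean minus 3 SD, initial fluorescence not abnormally high, positive integrated signal ratio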;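 note: B-score derived from integrated fluorescence ratio over the kinetic read; more negative B-score means stronger inhibition of depolarization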
TRPC4 block = blocks the mouse TRPC4 cation channel; 0.39% of 300,000 active; AID 2247; B-score at 10 µM; Q9QUQ5; HEK293 TRPC4beta/mu-opioid, DAMGO-evoked Fluo4 calcium flux; active compounds read low;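 active = B-score over 3 SD under the library average, no early fluorescence shift, positive overall ratio signal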
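Test system – stable TRPC4beta/mu-opioid receptor HEK293 cells · Probe or stimulus – DAMGO, a submaximal dose followed by a maximal one · Dosing – one concentration per compound · Signal – Fluo4 calcium fluorescence by kinetic imaging, 5 s 1 Hz baseline · Evaluation – per-well B score of integrated baseline-normalized Fluo4 ratio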
TRPC4 spec 2 = second selectivity test of TRPC6 inhibitors: effect on mouse TRPC4; shares compounds with TRPC6 inh; HEK293 TRPC4/MOR, membrane potential dye fluorescence; channel activated by saturating DAMGO dose; inhibition, % at 10 µM; 42% of 920 active; AID 2776;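 active = compounds whose fluorescence signal differed from control wells by over 3 SD, either direction, in both duplicate plates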
TRPC4 spec = mouse TRPC4 off-target activity of TRPC6 inhibitors; HEK293 TRPC4/mu-opioid, membrane potential fluorescence; activity change, negative = inhibition, % at 10 µM; 61% of 920 active; shares compounds with TRPC6 inh;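 active = rise or fall in signal beyond 3 SD of buffer-only wells in both replicate plates, either sign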;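 note: integrated kinetic ratio of fluorescence range over baseline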
HEK293 MPD ctr 2-1 = second check of TRPC6 inhibitor effects in parental HEK293 cells | shares compounds with TRPC6 inh | parental HEK293 membrane potential dye fluorescence; maximal acetylcholine challenge after compound addition | signal change vs control, % at 10 µM | 31% of 920 active | AID 2779;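 active = membrane potential signal moving either way by over 3 SD of the maximum-effect control, in both duplicate plates, meaning non-specific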
HEK293 MPD ctr-1 = parental HEK293 nonspecific activity of TRPC6 inhibitors; shares compounds with TRPC6 inh; parental HEK293 membrane potential dye fluorescence; membrane potential signal change, % at 10 µM; 60% of 920 active; AID 2780;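 active = membrane potential signal shifting up or down by more than 3 SD of buffer-only wells, on both duplicate plates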
HEK293 MPD ctr-2 = parental HEK293 nonspecific activity of TRPC6 modulators. shares compounds with TRPC6 inh. membrane potential dye fluorescence. membrane potential signal change, % at 10 µM. 51% of 2,400 active;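 active = membrane potential signal moves up or down beyond 5 SD from buffer-only wells, on both duplicate plates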
HEK293 MPD ctr 2-2 = second check of TRPC6 modulator effects in parental HEK293 cells; shares compounds with TRPC6 inh; membrane potential dye fluorescence; after compound, maximal acetylcholine stimulation; 14% of 2,400 active; inhibition, % at 10 µM;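 active = membrane potential signal drops by more than 5 SD from the mean control signal, in both duplicate plates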;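 note: plate controls were acetylcholine ECmax control wells for no effect and buffer only wells for full effect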
TRPC4 ctr mod = mouse TRPC4 off-target activity of TRPC6 modulators; shares compounds with TRPC6 inh; 69% of 2,400 active; HEK293 TRPC4/mu-opioid, membrane potential fluorescence; AID 488927; percent change from control (negative = decrease, positive = increase), % at 10 µM;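 active = membrane potential signal moved up or down beyond 5 SD of buffer control wells, in both duplicate plates, actives on both sides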;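 note: plate controls were assay buffer wells for no effect and DAMGO maximal-effect wells for full effect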
TRPC4/MOR inh 2 = second selectivity test of TRPC6 modulators against mouse TRPC4; shares compounds with TRPC6 inh; HEK293 TRPC4/mu-opioid, membrane potential dye fluorescence; stimulated with maximal-effect DAMGO; inhibition, % at 10 µM; 55% of 2,400 active;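 active = drop in membrane potential signal beyond 5 SD of the control wells in both duplicate plates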;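 note: TRPC4 counter screen for TRPC6 hits run under conditions tuned for TRPC6 not TRPC4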
TRPC6 block conf = mouse TRPC6 inhibitor confirmation | inhibition, % at 10 µM | shares compounds with TRPC6 inh | 43% of 3,300 active | HEK293-TRPC6, membrane potential dye, ACh-evoked depolarization;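 active = fluorescence ratio falls more than 5 SD below the full-stimulation control mean, in both duplicate runs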;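 note: integrated fluorescence ratio of peak minus minimum over baseline after agonist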
TRPC6 act conf = mouse TRPC6 activator confirmation. shares compounds with TRPC6 inh. HEK293-TRPC6 membrane potential dye fluorescence, FDSS. activation, % at 10 µM. 11% of 2,800 active. AID 488961;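 active = ratio signal rise beyond 5 SD above unstimulated control wells' mean, seen in both duplicate runs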;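 note: plate controls were buffer EC0 wells for no effect and acetylcholine ECmax response for full effect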
An asterisk follows results filed as active; i = inactive; · = not tested or not shown; + = active, no number. Only some compounds are listed: those with a hit (about 2.9% of all), similar ones and a draw of the others.

SMILES	TRPC4 act	TRPC6 activator	TRPC4 PAM	Kir21 block	TRPC6 inh	TRPC4 block	HEK293 MPD ctr-2	HEK293 MPD ctr 2-2	TRPC4 ctr mod	TRPC4/MOR inh 2	TRPC6 block conf	TRPC6 act conf	others
CCN(CC)c1ccc(/C=C/[N+](=O)[O-])cc1	105*	56*	i	-10	i	i	+	+	386%*	32%*	·	434%*
Fc1ccccc1CNCCc1c[nH]c2ccccc12	i	i	i	-0.86	i	i	·	·	·	·	·	·
O=C(c1ccc(Cl)cc1)C1CCCN(C2CCSCC2)C1 (centres undefined)	i	i	i	-0.07	-7*	-5*	130%*	i	28%*	50%*	44%*	·
CC1(C(O)(C#CCN2CCCCC2)c2ccccc2)CCCC1 (centres undefined)	i	i	i	-1	-7.1*	i	142%*	106%*	26%*	44%*	91%*	·
CCn1ccnc1CN1CCCC(C(=O)c2ccc(SC)cc2)C1 (centres undefined)	i	i	i	-3.5	-5*	i	i	i	15%*	i	54%*	·
COc1ccc(OCC#CCN2CCCCCC2)cc1	i	i	i	0.55	i	i	·	·	·	·	·	·
N=C1c2ccccc2CN1c1ncccn1	i	i	i	-0.44	-7.3*	i	i	i	-11%*	i	i	i
CCC(=O)OC1(c2ccccc2)CCN(C)CC1C (centres undefined)	i	i	i	-1.1	i	i	·	·	·	·	·	·
CCCCCCCSc1cc(OC)c(CCNC)cc1OC	i	i	i	-9.8*	-5.1*	i	i	i	i	50%*	43%*	i
CCCCCSc1cc(OC)c(CCNC)cc1OC	i	i	i	-8.9*	-6*	i	i	i	12%*	28%*	i	i
N#CCC(=O)NN1Cc2ccccc2C1=N	i	i	i	0.15	i	i	·	·	·	·	·	·
Clc1ccc2[nH]c3c(c2c1)CCNC3	i	i	i	-0.93	-5.3*	i	i	i	i	35%*	i	i
O=S(=O)(c1ccc(F)cc1)N1CCCC1c1cccnc1 (centres undefined)	i	i	i	-1.5	i	i	·	·	·	·	·	·
Clc1ccc2sc(C3CCNCC3)nc2c1	187*	i	i	-1.1	-6*	i	i	i	47%*	52%*	i	i
CCC(=NCC1CCCO1)c1c(O)n(-c2ccc(OC)cc2)c(=O)[nH]c1=O (centres undefined)	i	i	i	-0.93	i	i	·	·	·	·	·	·
NC(=O)c1cc(N2CC2)c([N+](=O)[O-])cc1[N+](=O)[O-]	i	i	i	0.88	i	i	·	·	·	·	·	·
Fc1cccc(CN2CCN(c3ccc(Cl)cc3)CC2)c1	i	i	i	-0.68	-7.1*	i	·	·	·	·	i	i	TRPC4 spec 2=i;TRPC4 spec=i;HEK293 MPD ctr 2-1=i;HEK293 MPD ctr-1=i
CCOc1ccc(N=Cc2c(O)n(Cc3ccccc3)c(=S)[nH]c2=O)cc1	i	i	i	0.09	i	i	·	·	·	·	·	·
Cc1cc(C)c2c(ccc3cccc[n+]32)c1	i	i	i	0.25	-7.6*	i	-260%*	96%*	-40%*	60%*	69%*	i
CC[n+]1c(/C=C/N(C)c2ccccc2)sc2ccc(Cl)cc21	i	i	i	0.38	-6.3*	i	i	96%*	i	36%*	46%*	i
O=C1NC(=O)N(c2ccc3c(c2)OCO3)C(=O)/C1=C\c1ccc(-c2ccccc2C(=O)O)o1	i	i	i	-0.18	i	i	·	·	·	·	·	·
CN(C)c1ccc(CN2CC=C(c3ccc(F)cc3)CC2)cc1	i	i	i	-0.57	-7.9*	i	·	·	·	·	i	i	TRPC4 spec 2=75%*;TRPC4 spec=i;HEK293 MPD ctr 2-1=i;HEK293 MPD ctr-1=i
CC1CC(OC(=O)c2ccccc2)(c2ccccc2)C(C)CN1C (centres undefined)	i	i	i	-1.4	i	i	·	·	·	·	·	·
CCCn1ncc(CN2CCCC(C(=O)c3cccc(OC)c3)C2)c1C (centres undefined)	i	i	i	-0.01	-5.9*	i	124%*	i	28%*	i	50%*	·
COc1ccc(C(=O)C2CCCN(C3CSCCSC3)C2)cc1OC (centres undefined)	167*	i	i	0.98	-7.7*	i	i	83%*	59%*	36%*	72%*	i
C[N+]1(C)[C@@H]2CC[C@H]1CC(OC(=O)C(c1ccccc1)c1ccccc1)C2 (some centres undefined)	i	i	i	0.94	-5.3*	i	i	91%*	i	i	96%*	i

Screens as filed in PubChem BioAssay.
